Assay results: ChEMBL document CHEMBL3745660, “Hit-to-lead optimization of phenylsulfonyl hydrazides for a potent suppressor of PGE2 production: Synthesis, biological activity, and molecular docking study” (Bioorg Med Chem Lett, 2016)

Experiments:
RAW264.7 [1] = assay: Cytotoxicity against mouse RAW264.7 cells assessed as cell viability at 1 to 10 uM after 24 hrs in presence of LPS by MTT assay; type: cell-based; settings: raw264.7, 24 h
In short: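 RAW 264.7 macrophages treated with compounds at 1 or 10 µM in the presence of LPS for 24 h; viability read by MTT assay. Experiments run at least twice.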

RAW264.7 [2] = assay: Suppression of PGE2 production in LPS-induced mouse RAW264.7 cells after 24 hrs by enzyme immunoassay; type: functional, cell-based; settings: RAW264.7, 24 h
In short: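 RAW 264.7 cells stimulated with LPS and treated with compound for 24 h, first screened at 1 or 10 µM. Compounds giving >50% suppression went on to IC50 determination. PGE2 in medium measured by EIA. NS398 at 3 µM served as positive control. Runs done at least twice.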

Prostaglandin E synthase = molecular target: T1, Prostaglandin E synthase (Homo sapiens, UniProt O14684); assay: Inhibition of PGES-1 in human A549 cell microsomes using PGH2 as substrate assessed as suppression of interleukin-1beta-stimulated PGE2 production incubated for 15 mins post interleukin-1beta challenge for 72 hrs by RP-HPLC analysis
T1 sequence (O14684 whole entry): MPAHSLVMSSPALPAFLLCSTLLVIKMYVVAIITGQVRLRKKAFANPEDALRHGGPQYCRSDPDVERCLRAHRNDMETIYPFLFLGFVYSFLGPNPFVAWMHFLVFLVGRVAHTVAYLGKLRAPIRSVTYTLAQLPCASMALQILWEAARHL
In short: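 Enzyme source was A549 microsomes after 72 h IL-1β (2 ng/mL) stimulation, in 0.1 M potassium phosphate pH 7.4 with 2.5 mM GSH. Compounds preincubated 15 min at 4 °C over a concentration range, then 20 µM PGH2 added for 1 min at 4 °C. Reaction stopped, PGE2 recovered by solid-phase extraction and measured by RP-HPLC against 11β-PGE2.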

[3] = molecular target: T2, Prostaglandin E synthase (Homo sapiens) (UniProt O14684); assay: Inhibition of PGES-1 in human A549 cell microsomes using PGH2 as substrate assessed as remaining enzyme activity of interleukin-1beta-stimulated PGE2 production at 10 uM incubated for 15 mins post interleukin-1beta challenge for 72 hrs by RP-HPLC analysis
T2 sequence (whole entry): T1 sequence (O14684 whole entry)
In short: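 Microsomes from A549 cells stimulated with 2 ng/mL IL-1β for 72 h (pellet after 10,000 × g then 174,000 × g spins), diluted in 0.1 M potassium phosphate pH 7.4 with 2.5 mM glutathione. Compound at 10 µM preincubated 15 min at 4 °C, then 20 µM PGH2 added for 1 min at 4 °C. Stopped with FeCl2/citric acid containing 11β-PGE2 internal standard. PGE2 isolated by solid-phase extraction and quantified by RP-HPLC. Activity given as % of uninhibited control, mean ± S.E.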

[4] = molecular target: T2, Prostaglandin E synthase (Homo sapiens); assay: Potency index, ratio of IC50 for MK-886 to IC50 for test compound for inhibition of PGES-1 in human A549 cell microsomes; type: cell-based
RAW264.7 [5] = assay: Suppression of NO production in LPS-induced mouse RAW264.7 cells by Griess assay; type: functional, cell-based
In short: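 LPS (10 ng/mL)-stimulated RAW 264.7 cells co-incubated with compound at 0.1–10 nM. Nitrite in supernatant read with Griess reagent. Means ± SD of three samples; ANOVA with Dunnett's test.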

RAW264.7 [6] = assay: Potency index, ratio of IC50 for NS398 to IC50 for test compound for suppression of PGE2 production in LPS-induced mouse RAW264.7 cells; type: functional

IC50 (RAW264.7 [2]) [nM] | IC50 (Prostaglandin E synthase) [nM] | Activity [3] [%] | Ratio IC50 [4] | IC50 (RAW264.7 [5]) [nM] | Compound | Cytotoxic concentration (RAW264.7 [1]) | Ratio IC50 (RAW264.7 [6])
584 | – | – | – | – | COc1ccc(OC(=O)N(Nc2ccccc2)S(=O)(=O)c2ccccc2)cc1 | > 10 µM | –
34.1 | > 10000 | 55.7 | – | – | COc1ccccc1OC(=O)N(Nc1ccccc1)S(=O)(=O)c1ccc(C)cc1 | > 10 µM | –
81.5 | – | – | – | – | Cc1cc(C)c(S(=O)(=O)N(Nc2ccccc2)C(=O)Oc2ccc(OCc3ccccc3)cc2)c(C)c1 | > 1 µM | –
165 | – | – | – | – | COc1ccc(S(=O)(=O)N(Nc2ccccc2)C(=O)Oc2ccccc2OC)cc1 | > 10 µM | –
56.9 | > 10000 | 79.9 | – | – | CC(C)(C)c1ccc(S(=O)(=O)N(Nc2ccccc2)C(=O)Oc2ccc(OCc3ccccc3)cc2)cc1 | > 1 µM | –
4.5 | 70 | 18.5 | 30 | 6.9 | COc1ccc(S(=O)(=O)N(Nc2ccccc2)C(=O)Oc2ccc3c(c2)CCC3)cc1 | > 10 µM | 1.5
177 | – | – | – | – | Cc1cc(C)c(S(=O)(=O)N(Nc2ccccc2)C(=O)Oc2ccc(Oc3ccccc3)cc2)c(C)c1 | > 1 µM | –
28.5 | > 10000 | 63.6 | – | – | CCc1ccc(OC(=O)N(Nc2ccccc2)S(=O)(=O)c2ccc(OC)cc2)cc1 | > 10 µM | –
1010 | 6100 | 41.3 | – | – | Cc1ccc(OC(=O)N(Nc2ccccc2)S(=O)(=O)c2ccc(C)cc2)cc1 | > 10 µM | –
– | – | 16.3 | – | – | CC(C)c1ccc2c(c1)c(SC(C)(C)C)c(CC(C)(C)C(=O)O)n2Cc1ccc(Cl)cc1 | – | –
490 | – | – | – | – | COc1ccc(OC(=O)N(Nc2ccccc2)S(=O)(=O)c2ccc(OC)cc2)cc1 | > 10 µM | –
– | > 10000 | 63.6 | – | – | O=C(Oc1ccccc1)N(Nc1ccccc1)S(=O)(=O)c1ccccc1 | – | –
50 | > 10000 | 62.6 | – | – | COc1ccc(S(=O)(=O)N(Nc2ccccc2)C(=O)Oc2ccc(OCc3ccccc3)cc2)cc1 | >= 10 uM | –
134 | – | – | – | – | CCCc1ccc(S(=O)(=O)N(Nc2ccccc2)C(=O)Oc2ccc(Oc3ccccc3)cc2)cc1 | > 1 µM | –
32.6 | > 10000 | 81.2 | – | – | Cc1ccc(S(=O)(=O)N(Nc2ccccc2)C(=O)Oc2ccc(OCc3ccccc3)cc2)cc1 | >= 10 uM | –
17.1 | 6600 | 37.1 | – | – | COc1ccc(S(=O)(=O)N(Nc2ccccc2)C(=O)Oc2ccc(Oc3ccccc3)cc2)cc1 | > 10 µM | –
4430 | – | – | – | – | COc1ccc(S(=O)(=O)N(Nc2ccccc2)C(=O)Oc2ccccc2)cc1 | > 10 µM | –
1020 | – | – | – | – | Cc1ccc(OC(=O)N(Nc2ccccc2)S(=O)(=O)c2ccccc2)cc1 | > 10 µM | –
5720 | – | – | – | – | Cc1ccc(S(=O)(=O)N(Nc2ccccc2)C(=O)Oc2ccccc2)cc1 | > 10 µM | –
20.5 | > 10000 | 62.5 | – | – | CCOc1ccc(OC(=O)N(Nc2ccccc2)S(=O)(=O)c2ccc(OC)cc2)cc1 | > 10 µM | –

Compound | IC50 (RAW264.7 [2]) [nM] | IC50 (Prostaglandin E synthase) [nM] | Activity [3] [%] | Ratio IC50 [4] | IC50 (RAW264.7 [5]) [nM] | Cytotoxic concentration (RAW264.7 [1]) | Ratio IC50 (RAW264.7 [6])
O=C(Oc1ccc(OCc2ccccc2)cc1)N(Nc1ccccc1)S(=O)(=O)c1ccc(-c2ccccc2)cc1 | 93 | – | – | – | – | > 1 µM | –
O=C(Oc1ccc(Oc2ccccc2)cc1)N(Nc1ccccc1)S(=O)(=O)c1ccc(-c2ccccc2)cc1 | 161 | – | – | – | – | > 1 µM | –
